A short description of data set [1]: Compound was evaluated for the rate of clearance in rat upon intravenous administration. The note with it: in vivo. It is filed as ADME, organism-based. A digest of the protocol:
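Relative blood clearance measured at steady state. Compound dissolved in 5% (w/v) aqueous glucose with 2% (v/v) DMSO and 10% Encapsin HPB, target concentration 0.2 mg free base/ml. Given to rats as a constant-rate iv infusion over 12 h at a target 1 mg free base/kg/h, n = 3. Serial blood samples taken over the last 2 h to confirm steady state, then terminal exsanguination. Parent compound in blood measured by LC/MS/MS.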

In data set [2] the target is D(3) dopamine receptor (Homo sapiens, UniProt P35462). As to the kind of experiment: Binding affinity at Dopamine receptor D3 expressed in CHO cells by [125I]iodosulpiride displacement. It is filed as cell-based.
Chain of D(3) dopamine receptor (P35462 whole entry): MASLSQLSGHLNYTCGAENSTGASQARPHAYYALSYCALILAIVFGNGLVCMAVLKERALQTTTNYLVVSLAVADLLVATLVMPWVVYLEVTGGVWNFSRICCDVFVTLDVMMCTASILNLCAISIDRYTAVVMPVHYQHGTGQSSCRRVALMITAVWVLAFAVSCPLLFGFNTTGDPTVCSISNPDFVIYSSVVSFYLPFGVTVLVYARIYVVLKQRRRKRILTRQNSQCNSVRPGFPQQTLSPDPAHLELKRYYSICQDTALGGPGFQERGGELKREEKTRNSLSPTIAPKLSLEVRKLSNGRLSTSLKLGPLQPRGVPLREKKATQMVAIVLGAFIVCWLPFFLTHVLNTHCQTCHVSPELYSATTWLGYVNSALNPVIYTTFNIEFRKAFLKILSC
For data set [3], the target named is T1, D(2) dopamine receptor (Homo sapiens, UniProt P14416). As to the kind of experiment: Binding affinity at Dopamine receptor D2 expressed in CHO cells by [125I]iodosulpiride displacement. It is filed as cell-based.
T1 sequence (P14416 whole entry): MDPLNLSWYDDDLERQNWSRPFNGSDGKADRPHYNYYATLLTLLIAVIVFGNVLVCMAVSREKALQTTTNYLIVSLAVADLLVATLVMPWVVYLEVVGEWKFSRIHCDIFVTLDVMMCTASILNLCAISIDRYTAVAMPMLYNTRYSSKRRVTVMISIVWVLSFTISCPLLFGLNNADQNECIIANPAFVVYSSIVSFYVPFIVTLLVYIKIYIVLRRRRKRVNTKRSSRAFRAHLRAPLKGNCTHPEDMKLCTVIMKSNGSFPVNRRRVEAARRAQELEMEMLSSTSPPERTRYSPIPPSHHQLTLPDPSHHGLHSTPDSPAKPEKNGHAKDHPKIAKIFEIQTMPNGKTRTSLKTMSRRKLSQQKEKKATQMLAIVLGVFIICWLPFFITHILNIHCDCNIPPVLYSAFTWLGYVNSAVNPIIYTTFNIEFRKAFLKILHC
Data set [4] addresses T1, D(2) dopamine receptor. Description: Displacement of [125I]iodosulpiride from Dopamine receptor D2 expressed in CHO cells. It is filed as cell-based. On the technique in general: Displacement assays read how much labelled ligand stays bound in the presence of the test substance.

A word on the clearance: it is the volume of plasma or blood freed of the substance per unit of time. Read a low clearance as inefficient removal. For orientation: Ki means the dissociation constant of the complex between target and ligand, obtained from inhibition or displacement.

The structures appear in SMILES notation.

On to `CS(=O)(=O)Oc1cccc2c1CC[C@@H]1[C@@H]2CCCN1CCCCNC(=O)c1ccc(-c2ccccc2)cc1` [listing 1 of 2 here], for which the clearance in data set [1] is 61 mL/min/kg. Also, the Ki in data set [2] was 10 nM; in data set [3], 316 nM.
On to `CS(=O)(=O)Oc1cccc2c1CC[C@H]1[C@@H]2CCCN1CCCCNC(=O)c1ccc(-c2ccccc2)cc1`, for which the figures for the Ki in data set [2] and in data set [3] were 251 nM and 398 nM, respectively.
As for `CS(=O)(=O)Oc1cccc2c1CC[C@H]1[C@H]2CCCN1CCCCNC(=O)c1ccc(-c2ccccc2)cc1`, the Ki in data set [2] was 6.31 nM; in data set [3], 251 nM.
As for `O=C(NCCCCN1CC[C@H]2c3cccc(O)c3CC[C@@H]21)c1ccc(-c2ccccc2)cc1`, the Ki in data set [2] is 2 nM; in data set [3], 63.1 nM.
For the molecule `CS(=O)(=O)Oc1cccc2c1CC[C@@H]1[C@@H]2CCCN1CCCCNC(=O)c1ccc(-c2ccccc2)cc1` [listing 2 of 2 here], the Ki in data set [2] and in data set [3] was 1260 nM in each case.
As to `CS(=O)(=O)Oc1ccc2c(c1)CC[C@H]1[C@H]2CCN1CCCCNC(=O)c1ccc(-c2ccccc2)cc1`, the Ki in data set [2] was 50.1 nM; in data set [3], 1000 nM.
On to `CCCN(CCCCNC(=O)c1ccc(-c2ccccc2)cc1)C1CCc2c(Cl)cccc2C1` (stereo not drawn), for which, in data set [1], the clearance was determined as 96 mL/min/kg.
Regarding `O=C(NCCCCN1CCC[C@@H]2c3ccccc3CC[C@H]21)c1ccc(-c2ccccc2)cc1`, in data set [1], the clearance was 46 mL/min/kg. In addition, the Ki was 15.8 nM in data set [2] and 501 nM in data set [3].
For the molecule `O=C(NCCCCN1CCC[C@H]2c3ccc(O)cc3CC[C@@H]21)c1ccc(-c2ccccc2)cc1`, the inhibition constant Ki was 7.94 nM in data set [2] and 501 nM in data set [3].
Turning to `O=C(NCCCCN1CC[C@@H]2c3ccccc3CC[C@@H]21)c1ccc(-c2ccccc2)cc1`, the clearance in data set [1] was 59 mL/min/kg. Besides, the Ki in data set [2] was 50.1 nM; in data set [3], 501 nM.
In the case of `COc1cccc2c1CC[C@H]1[C@H]2CCN1CCCCNC(=O)c1ccc(-c2ccccc2)cc1`, the Ki was 15.8 nM in data set [2] and 631 nM in data set [3].
The like results for `COc1cccc2c1CC[C@@H]1[C@@H]2CCCN1CCCCNC(=O)c1ccc(-c2ccccc2)cc1` were, in that order, 794 nM and 794 nM.
On the same counts, the results for `CS(=O)(=O)Oc1ccc2c(c1)CC[C@H]1[C@H]2CCCN1CCCCNC(=O)c1ccc(-c2ccccc2)cc1` are 200 nM and 2000 nM.
`O=C(NCCCCN1CCC[C@@H]2c3ccccc3CC[C@@H]21)c1ccc(-c2ccccc2)cc1`: the Ki is 794 nM in data set [4] and 251 nM in data set [2].
For the molecule `O=C(NCCCCN1CC[C@H]2c3ccc(O)cc3CC[C@@H]21)c1ccc(-c2ccccc2)cc1`, the Ki in data set [2] was 12.6 nM; in data set [3], 316 nM.
Take `O=C(NCCCCN1CC[C@H]2c3ccccc3CC[C@@H]21)c1ccc(-c2ccccc2)cc1`: the Ki was 15.8 nM in data set [2] and 501 nM in data set [3].
Take `CS(=O)(=O)Oc1cccc2c1CC[C@H]1[C@H]2CCN1CCCCNC(=O)c1ccc(-c2ccccc2)cc1`: the Ki was 5.01 nM in data set [2] and 316 nM in data set [3].
The like results for `COc1cccc2c1CC[C@H]1[C@H]2CCCN1CCCCNC(=O)c1ccc(-c2ccccc2)cc1` (single isomer, unassigned) were, in that order, 7.94 nM and 501 nM.

Values taken from ChEMBL document CHEMBL1130629, “Fused aminotetralins: novel antagonists with high selectivity for the dopamine D3 receptor” (Bioorg Med Chem Lett, 1998).
